Laboratory results taken from ChEMBL document CHEMBL1137404, “Enzyme specific activation of benzoquinone ansamycin prodrugs using HuCC49DeltaCH2-beta-galactosidase conjugates” (J Med Chem, 2006).
Calls of active or inactive are those of the source. The rule behind the calls is not given here.

Key:
LS174T [1] = test: Cytotoxicity against human LS174T cells in presence of HuCC49deltaCH2-beta galactosidase conjugate by MTS assay; assay type: functional, cell-based
Procedure, shortened: (§1)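 LS174T cells (2,000−5,000/well) grown 24 h, then given 1 h with PBS, enzyme-only staining buffer or antibody-enzyme conjugate (2 units) and washed three to five times. Compound added at 0−25 μM for 72 h.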

LS174T [2] = test: Induction of Hsp90-mediated AKT degradation in human LS174T cells in absence of HuCC49deltaCH2-beta galactosidase by Western blotting at 2 uM; assay type: functional
Procedure, shortened: (§2)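 LS174T cells at 50−70% confluence given 1 h with free β-galactosidase or antibody-enzyme conjugate in PBS with 2% FBS, washed, then exposed 24 h to 2 or 10 μM compound. Lysates (30 μg) run on 10% SDS-PAGE and blotted for AKT and β-actin by ECL. AKT expressed as Akt:β-actin ratio relative to control (100%).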

LS174T [3] = test: Induction of Hsp90-mediated AKT degradation in human LS174T cells after 1 hr in presence of HuCC49deltaCH2-beta galactosidase conjugate by Western blotting; assay type: functional; procedure, shortened: as §2
LS174T [4] = test: Cytotoxicity against human LS174T cells by MTS assay; assay type: functional, cell-based; procedure, shortened: as §1
LS174T [5] = test: Induction of Hsp90-mediated AKT degradation in human LS174T cells in absence of HuCC49deltaCH2-beta galactosidase by Western blotting at 10 uM; assay type: functional; procedure, shortened: as §2
LS174T [6] = test: Induction of Hsp90-mediated AKT degradation in human LS174T cells in presence of HuCC49deltaCH2-beta galactosidase conjugate by Western blotting at 10 uM; assay type: functional; procedure, shortened: as §2
LS174T [7] = test: Induction of Hsp90-mediated AKT degradation in human LS174T cells in presence of HuCC49deltaCH2-beta galactosidase conjugate by Western blotting at 2 uM; assay type: functional; procedure, shortened: as §2

Structure (SMILES) | IC50 (LS174T [1]) [µM] | Activity (LS174T [2]) | Activity (LS174T [3]) [%] | IC50 (LS174T [4]) [µM] | Activity (LS174T [5]) [%] | Activity (LS174T [6]) [%] | Activity (LS174T [7]) [%]
CO[C@H]1/C=C\C=C(/C)C(=O)NC2=CC(=O)C(NCCO[C@@H]3O[C@H](CO)[C@H](O)[C@H](O)[C@H]3O)=C(C[C@@H](C)C[C@H](OC)[C@H](O)[C@@H](C)/C=C(\C)[C@@H]1OC(N)=O)C2=O | 1.12 | inactive | 70 | > 25 |  |  | 
CO[C@H]1/C=C\C=C(/C)C(=O)NC2=CC(=O)C(N)=C(C[C@@H](C)C[C@H](OC)[C@H](O)[C@@H](C)/C=C(\C)[C@@H]1OC(N)=O)C2=O |  | 70% |  |  | 70 | 70 | 70
COC1=C2C[C@@H](C)C[C@H](OC)[C@H](O)[C@@H](C)/C=C(\C)[C@H](OC(N)=O)[C@@H](OC)/C=C\C=C(/C)C(=O)NC(=CC1=O)C2=O [GELDANAMYCIN] |  |  |  | 0.45 |  |  | 
